Assay type in all cases: functional
Assay [1] has as its system Pseudomonas aeruginosa. The experiment in a line: Antibacterial activity against multidrug/extremely drug-resistant/colistin-susceptible Pseudomonas aeruginosa isolate P259-96918 after 18 hrs by microtiter dilution assay. The following applies: isolate P259-96918, 18 h. The gist of the method: (§1)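 Broth microdilution following CLSI guidelines. An overnight culture was adjusted to 0.5 McFarland in saline, then diluted 1:50 in Mueller-Hinton broth. This inoculum was added in equal volume to 2-fold serial dilutions of agent in MHB and incubated 18 h at 37 °C. MIC was the lowest concentration with no visible growth.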

Assay [2] has as its system Pseudomonas aeruginosa. The experiment in a line: Antibacterial activity against multidrug/extremely drug-resistant/colistin-susceptible Pseudomonas aeruginosa isolate 101885 after 18 hrs by microtiter dilution assay. The following applies: isolate 101885, 18 h. The gist of the method:
as §1

Assay [3] has as its system Pseudomonas aeruginosa. In words: Antibacterial activity against Pseudomonas aeruginosa PAO1 after 18 hrs by microtiter dilution assay. The gist of the method:
as §1

The test system of assay [4] is Pseudomonas aeruginosa. In words: Antibacterial activity against multidrug/extremely drug-resistant/colistin-resistant Pseudomonas aeruginosa isolate 101243 after 18 hrs by microtiter dilution assay. The following applies: isolate 101243, 18 h. A digest of the protocol:
as §1

Assay [5] concerns Pseudomonas aeruginosa. In words: Antibacterial activity against multidrug/extremely drug-resistant/colistin-resistant Pseudomonas aeruginosa isolate 91433 after 18 hrs by microtiter dilution assay. The following applies: isolate 91433, 18 h. A digest of the protocol: as §1
Assay [6] deals with Pseudomonas aeruginosa. The experiment in a line: Antibacterial activity against multidrug/extremely drug-resistant/colistin-susceptible Pseudomonas aeruginosa isolate P264-104354 after 18 hrs by microtiter dilution assay. The following applies: isolate P264-104354, 18 h. A digest of the protocol: as §1
Assay [7] concerns Pseudomonas aeruginosa. The experiment in a line: Antibacterial activity against multidrug/extremely drug-resistant/colistin-susceptible Pseudomonas aeruginosa isolate 100036 after 18 hrs by microtiter dilution assay. The following applies: isolate 100036, 18 h. A digest of the protocol:
as §1

In assay [8] the test system is Pseudomonas aeruginosa. In words: Antibacterial activity against multidrug/extremely drug-resistant/colistin-susceptible Pseudomonas aeruginosa isolate P262-101856 after 18 hrs by microtiter dilution assay. The following applies: isolate P262-101856, 18 h. The gist of the method: as §1
The subject of assay [9] is Escherichia coli. The experiment in a line: Antibacterial activity against amikacin-resistant Escherichia coli isolate CAN-ICU 63074 after 18 hrs by microtiter dilution assay. The following applies: isolate CAN-ICU 63074, 18 h. A digest of the protocol: as §1
Assay [10] relates to Staphylococcus epidermidis. The experiment in a line: Antibacterial activity against methicillin-resistant Staphylococcus epidermidis isolate CAN-ICU 61589 after 18 hrs by microtiter dilution assay. The following applies: isolate CAN-ICU 61589, 18 h. The gist of the method:
as §1

Assay [11] concerns Escherichia coli. In words: Antibacterial activity against gentamicin-resistant Escherichia coli isolate CAN-ICU 61714 after 18 hrs by microtiter dilution assay. The following applies: isolate CAN-ICU 61714, 18 h. The gist of the method: as §1

In brackets after ≈: the same amount, converted by molar mass.

As usually defined, the MIC is the smallest concentration in the dilution series that meets the test's criterion for growth inhibition.

For the compound `CC[C@H]1OC(=O)[C@H](C)[C@@H](O[C@H]2C[C@@](C)(OC)[C@@H](O)[C@H](C)O2)[C@H](C)[C@@H](O[C@@H]2O[C@H](C)C[C@H](N(C)C)[C@H]2O)[C@](C)(O)C[C@@H](C)C(=O)[C@H](C)[C@@H](O)[C@]1(C)O` [ERYTHROMYCIN], the MIC against Pseudomonas aeruginosa [1] is 256 µg/mL (≈ 349 µM); against Pseudomonas aeruginosa [2], 256 µg/mL (≈ 349 µM); in the assay on Pseudomonas aeruginosa [3] (PAO1, 18 h), 256 µg/mL (≈ 349 µM); against Pseudomonas aeruginosa [4], 1020 µg/mL (≈ 1400 µM); in the assay with Pseudomonas aeruginosa [5] it was 512 µg/mL (≈ 698 µM); against Pseudomonas aeruginosa [6], 256 µg/mL (≈ 349 µM). The MIC in the assay with Pseudomonas aeruginosa [7] was 256 µg/mL (≈ 349 µM); in the assay with Pseudomonas aeruginosa [8], 1020 µg/mL (≈ 1400 µM).
GENTAMICIN came in with an MIC in the assay with Pseudomonas aeruginosa [3] of 1 µg/mL.
Regarding `O=C(N[C@H](CO)[C@H](O)c1ccc([N+](=O)[O-])cc1)C(Cl)Cl` [CHLORAMPHENICOL], the MIC came to 512 µg/mL (≈ 1580 µM) with Pseudomonas aeruginosa [1]; 512 µg/mL (≈ 1580 µM) against Pseudomonas aeruginosa [2]; 64 µg/mL (≈ 198 µM) in the assay with Pseudomonas aeruginosa [3] (PAO1, 18 h); 4 µg/mL (≈ 12.4 µM) in the assay on Pseudomonas aeruginosa [4]; 16 µg/mL (≈ 49.5 µM) in the assay with Pseudomonas aeruginosa [5]; 1020 µg/mL (≈ 3170 µM) with Pseudomonas aeruginosa [6]. The MIC against Pseudomonas aeruginosa [7] is greater than 512 µg/mL; against Pseudomonas aeruginosa [8], 1020 µg/mL (≈ 3170 µM).
`CN[C@H](CC(C)C)C(=O)N[C@H]1C(=O)N[C@@H](CC(N)=O)C(=O)N[C@H]2C(=O)N[C@H]3C(=O)N[C@H](C(=O)N[C@H](C(=O)O)c4cc(O)cc(O)c4-c4cc3ccc4O)[C@H](O)c3ccc(c(Cl)c3)Oc3cc2cc(c3O[C@@H]2O[C@H](CO)[C@@H](O)[C@H](O)[C@H]2O[C@H]2C[C@](C)(N)[C@H](O)[C@H](C)O2)Oc2ccc(cc2Cl)[C@H]1O` [VANCOMYCIN] returned an MIC against Pseudomonas aeruginosa [3] (PAO1, 18 h) greater than 1020 µg/mL.
`NCC[C@H](O)C(=O)N[C@@H]1C[C@H](N)[C@@H](O[C@H]2O[C@H](CN)[C@@H](O)[C@H](O)[C@H]2O)[C@H](O)[C@H]1O[C@H]1O[C@H](CO)[C@@H](O)[C@H](N)[C@H]1O` [AMIKACIN]: the MIC in the assay on Pseudomonas aeruginosa [3] (PAO1, 18 h) was found to be 1 µg/mL (≈ 1.71 µM); in the assay on Escherichia coli [9] it was 32 µg/mL (≈ 54.6 µM).
In the case of `COc1cc(Cc2cnc(N)nc2N)cc(OC)c1OC` [TRIMETHOPRIM], the MIC with Pseudomonas aeruginosa [1] was 512 µg/mL (≈ 1760 µM); in the assay with Pseudomonas aeruginosa [2], greater than 512 µg/mL; with Pseudomonas aeruginosa [3] (PAO1, 18 h), 256 µg/mL (≈ 882 µM); in the assay with Pseudomonas aeruginosa [4] it was 1020 µg/mL (≈ 3530 µM); in the assay on Pseudomonas aeruginosa [5], 512 µg/mL (≈ 1760 µM); in the assay on Pseudomonas aeruginosa [6], 256 µg/mL (≈ 882 µM). Further, the figures for the MIC against Pseudomonas aeruginosa [7] and in the assay on Pseudomonas aeruginosa [8] were 256 µg/mL (≈ 882 µM) and greater than 1020 µg/mL, respectively.
Regarding `O=C(O)c1cn(C2CC2)c2cc(N3CCNCC3)c(F)cc2c1=O` [CIPROFLOXACIN], the MIC against Pseudomonas aeruginosa [1] was 128 µg/mL (≈ 386 µM); in the assay with Pseudomonas aeruginosa [2], 32 µg/mL (≈ 96.6 µM); against Pseudomonas aeruginosa [6] it was 32 µg/mL (≈ 96.6 µM); in the assay with Pseudomonas aeruginosa [7], 64 µg/mL (≈ 193 µM); in the assay with Pseudomonas aeruginosa [8], 32 µg/mL (≈ 96.6 µM).
The compound `CO[C@@H]1[C@@H](OC(N)=O)[C@@H](O)[C@H](Oc2ccc3c(O)c(NC(=O)c4ccc(O)c(CC=C(C)C)c4)c(=O)oc3c2C)OC1(C)C` [NOVOBIOCIN] displayed an MIC in the assay with Pseudomonas aeruginosa [3] (PAO1, 18 h) of 1020 µg/mL (≈ 1670 µM).
Consider `C[C@@H](O)[C@H]1C(=O)N2C(C(=O)O)=C(S[C@@H]3CN[C@H](C(=O)N(C)C)C3)[C@H](C)[C@H]12` [MEROPENEM], for which, in the assay on Pseudomonas aeruginosa [3] (PAO1, 18 h), inhibition of growth (MIC) required 0.5 µg/mL (≈ 1.3 µM).
Turning to `NC[C@H]1O[C@H](O[C@H]2[C@H](O)[C@@H](O[C@H]3O[C@H](CO)[C@@H](O)[C@H](N)[C@H]3O)[C@H](N)C[C@@H]2N)[C@H](O)[C@@H](O)[C@@H]1O` [KANAMYCIN], the MIC against Pseudomonas aeruginosa [3] (PAO1, 18 h) was determined as 64 µg/mL (≈ 132 µM).
On to `COc1c(N2C[C@@H]3CCCN[C@@H]3C2)c(F)cc2c(=O)c(C(=O)O)cn(C3CC3)c12` [MOXIFLOXACIN], for which the MIC in the assay with Pseudomonas aeruginosa [1] came out at 512 µg/mL (≈ 1280 µM); in the assay on Pseudomonas aeruginosa [2], 64 µg/mL (≈ 159 µM); in the assay on Pseudomonas aeruginosa [3] (PAO1, 18 h) it was 1 µg/mL (≈ 2.49 µM); against Pseudomonas aeruginosa [4] it was 4 µg/mL (≈ 9.96 µM); in the assay with Pseudomonas aeruginosa [5], 8 µg/mL (≈ 19.9 µM); in the assay with Pseudomonas aeruginosa [6] it was 128 µg/mL (≈ 319 µM). The MIC in the assay with Pseudomonas aeruginosa [7] and with Pseudomonas aeruginosa [8] was 128 µg/mL (≈ 319 µM) in each case.
As for `CC(C)(O/N=C(\C(=O)N[C@@H]1C(=O)N2C(C(=O)[O-])=C(C[n+]3ccccc3)CS[C@H]12)c1csc(N)n1)C(=O)O` [CEFTAZIDIME], the MIC is 512 µg/mL (≈ 937 µM) against Pseudomonas aeruginosa [1]; 8 µg/mL (≈ 14.6 µM) against Pseudomonas aeruginosa [2]; 2 µg/mL (≈ 3.66 µM) against Pseudomonas aeruginosa [3] (PAO1, 18 h); 64 µg/mL (≈ 117 µM) against Pseudomonas aeruginosa [4]; greater than 32 µg/mL in assay [10]; 256 µg/mL (≈ 468 µM) with Pseudomonas aeruginosa [5]. The MIC against Pseudomonas aeruginosa [6] is 64 µg/mL (≈ 117 µM); against Pseudomonas aeruginosa [7], 8 µg/mL (≈ 14.6 µM); with Pseudomonas aeruginosa [8], 16 µg/mL (≈ 29.3 µM).
With `Cc1nnc(SCC2=C(C(=O)O)N3C(=O)[C@@H](NC(=O)Cn4cnnn4)[C@H]3SC2)s1` [CEFAZOLIN], the minimum inhibitory concentration (MIC) was 32 µg/mL (≈ 70.4 µM) in the assay on Escherichia coli [9], greater than 32 µg/mL in assay [10] and 32 µg/mL (≈ 70.4 µM) in the assay with Escherichia coli [11].

The values are drawn from ChEMBL document CHEMBL4014308, “Amphiphilic Tobramycin-Lysine Conjugates Sensitize Multidrug Resistant Gram-Negative Bacteria to Rifampicin and Minocycline” (J Med Chem, 2017).
